Test results taken from ChEMBL document CHEMBL5715960, “Epigenetic Co-Deregulation of EZH2/TET1 is a Senescence-Countering, Actionable Vulnerability in Triple-Negative Breast Cancer” (Theranostics, 2019).
Active and inactive are the calls of the source. The rule behind the calls is not given here.

Tests used:
MDA-MB-231 [1] = experiment: Effect on human MDA-MB-231 cells assessed as apoptotic phenotype by measuring increase in PUMA expression level at 2 uM in presence of adriamycin by immunoblot analysis; assay type: functional, cell-based
Procedure, shortened: (§1)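 Immunoblot of cell lysates after 0.05 µg/ml adriamycin alone, with 2 µM GSK343, or DMSO. α-Tubulin and total H3 used as loading controls.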

MDA-MB-231 [2] = experiment: Effect on human MDA-MB-231 cells assessed as increase in TET1 level at 2 uM in presence of adriamycin by immunoblot analysis; assay type: functional, cell-based
Procedure, shortened: (§2)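 Immunoblot of MDA-MB-231 and MCF7 lysates after 0.005 µg/ml adriamycin with or without 2 µM GSK343, or DMSO. α-Tubulin and total H3 used as loading controls.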

MDA-MB-231 [3] = experiment: Upregulation of CDKN1A gene in human MDA-MB-231 cells at 2 uM by qRT-PCR analysis; assay type: functional, cell-based
Procedure, shortened: (§3)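 Relative transcript levels measured by qRT-PCR in cells treated with 2 µM inhibitor, normalised to DMSO-treated control cells. Triplicate experiments unless stated otherwise; mean ± SD reported; unpaired two-tailed Student's t-test at p < 0.05.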

MDA-MB-231 [4] = experiment: […] in human MDA-MB-231 cells xenografted in Crl:NU-Foxn1-nu/nu mouse […] administered at 5 mg/kg, ip in presence of adriamycin treated for 21 days by SA-beta-gal staining analysis; assay type: functional, organism-based; conditions: time 21.0 day
Procedure, shortened: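 SA-β-gal staining of xenograft tumors. Twice-weekly intraperitoneal GSK343 5 mg/kg, adriamycin 1 mg/kg, the combination, or DMSO, started at a tumor volume of about 50 mm3 and continued for 21 days.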

MDA-MB-436 [5] = experiment: Downregulation of EZH2 protein expression in human MDA-MB-436 cells at 2 uM for 2 days by immunoblot analysis; assay type: functional, cell-based; conditions: time 2.0 day
MDA-MB-436 [6] = experiment: Effect on human MDA-MB-436 cells assessed as apoptotic phenotype by measuring increase in p53 expression level at 2 uM in presence of adriamycin by immunoblot analysis; assay type: functional, cell-based; procedure, shortened: as §1
MDA-MB-231 [7] = experiment: Upregulation of TP53 gene in human MDA-MB-231 cells at 2 uM by qRT-PCR analysis; assay type: functional, cell-based; procedure, shortened: as §3
MDA-MB-231 [8] = experiment: Antiproliferative activity in human MDA-MB-231 cells expressing shTET1 assessed as increase in SA-beta-gal positive cells by SA-beta-gal staining analysis (reference value: 9+/-1.5%); assay type: functional
MDA-MB-231 [9] = experiment: Antiproliferative activity against human MDA-MB-231 cells at 0.5 to 2 uM for 2 days by Guava viacount assay; assay type: functional, cell-based; conditions: dose 0.5-2 µM, time 2.0 day
Procedure, shortened: (§4)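 Cells plated at 2 × 10^4 (24-well) or 1 × 10^5 (12-well), exposed to a range of GSK343 concentrations for 2 days against DMSO solvent control; cell number and viability read by Guava ViaCount flow cytometry, relative to DMSO. Triplicate; mean ± SD.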

MDA-MB-436 [10] = experiment: Antiproliferative activity against human MDA-MB-436 cells assessed as increase in global H3K9me3 expression level by immunoblot analysis; assay type: functional, cell-based
Procedure, shortened: (§5)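 Cells exposed to GSK343 at 2 µM (standard level unless stated otherwise), lysed and immunoblotted; α-tubulin and total H3 as loading controls.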

MCF7 [11] = experiment: Cytotoxicity against human MCF7 cells at 0.5 to 2 uM for 2 days by Guava viacount assay; assay type: toxicity, cell-based; conditions: mcf7, 48 h, dose 0.5-2 µM, time 2 day; procedure, shortened: as §4
MDA-MB-231 [12] = experiment: Downregulation of E2F1 in human MDA-MB-231 cells at 2 uM for 2 days by immunoblot analysis; assay type: functional, cell-based; conditions: time 2.0 day
MDA-MB-436 [13] = experiment: Effect on human MDA-MB-436 cells assessed as apoptotic phenotype by measuring increase in BAX expression level at 2 uM in presence of adriamycin by immunoblot analysis; assay type: functional, cell-based; procedure, shortened: as §1
MDA-MB-231 [14] = experiment: Effect on human MDA-MB-231 cells assessed as decrease in H3K27me3 level at 2 uM in presence of adriamycin by immunoblot analysis; assay type: functional, cell-based; procedure, shortened: as §2
MDA-MB-231 [15] = experiment: Cytotoxicity against human MDA-MB-231 cells assessed as killing of cells at 2 uM in presence of adriamycin; assay type: functional, cell-based
Procedure, shortened: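 Viability after a range of adriamycin concentrations given alone or together with 2 µM GSK343, measured by Guava ViaCount; mean ± SD.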

MDA-MB-231 [16] = experiment: Induction of cell cycle arrest in human MDA-MB-231 cells assessed as accumulation of cells at S phase measured at 2 uM by BrdU/PI staining based flow cytometric analysis (reference value: 44.6%); assay type: functional
MDA-MB-231 [17] = experiment: Upregulation of TET1 in human MDA-MB-231 cells at 2 uM for 2 days by immunoblot analysis; assay type: functional, cell-based; conditions: time 2.0 day
MDA-MB-436 [18] = experiment: Downregulation of EZH2 transcription in human MDA-MB-436 cells at 2 uM for 2 days by immunoblot analysis; assay type: functional, cell-based; conditions: time 2.0 day
MDA-MB-231 [19] = experiment: Antiproliferative activity against human MDA-MB-231 cells assessed as downregulation of PCNA by immunoblot analysis; assay type: functional, cell-based; procedure, shortened: as §5
MDA-MB-436 [20] = experiment: Effect on human MDA-MB-436 cells expressing shTET1 assessed as reduction in cyclinA by immunoblot analysis; assay type: functional, cell-based
MDA-MB-436 [21] = experiment: In vivo activation of TET1 in Crl:NU-Foxn1-nu/nu mouse xenografted with human MDA-MB-436 cells at 5 mg/kg, ip in presence of adriamycin treated for 21 days; assay type: functional, organism-based; conditions: time 21.0 day
MDA-MB-231 [22] = experiment: Effect on human MDA-MB-231 cells expressing shTET1 assessed as reduction in cyclinA by immunoblot analysis; assay type: functional, cell-based
MDA-MB-436 [23] = experiment: Antiproliferative activity in human MDA-MB-436 cells assessed as increase in C12FDG based fluorescent SA-beta-gal positive cells at 2 uM in presence of adriamycin by FACS analysis; assay type: functional, cell-based
Procedure, shortened: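 Cells given 0.005 µg/ml adriamycin with or without 2 µM GSK343, or DMSO; SA-β-gal activity detected with C12FDG fluorescent substrate by flow cytometry, reported as percent positive cells. Mean ± SD.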

MDA-MB-231 [24] = experiment: Induction of cell cycle arrest in human MDA-MB-231 cells assessed as accumulation of cells at G1 phase measured at 2 uM by BrdU/PI staining based flow cytometric analysis (reference value: 51.5%); assay type: functional
MCF7 [25] = experiment: Effect on human MCF7 cells assessed as increase in TET3 transcription by qRT-PCR analysis; assay type: functional, cell-based
Procedure, shortened: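 qRT-PCR of TET1, TET2 and TET3 transcripts in breast cancer cells exposed to GSK343 (2 µM unless otherwise indicated), shown relative to DMSO-treated cells. Mean ± SD, triplicate unless stated.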

MDA-MB-436 [26] = experiment: Induction of cell cycle arrest in human MDA-MB-436 cells assessed as accumulation of cells at G1 phase measured at 2 uM by BrdU/PI staining based flow cytometric analysis (reference value: 48.3%); assay type: functional
MDA-MB-436 [27] = experiment: Effect on human MDA-MB-436 cells expressing shTET1 assessed as reduction in PCNA by immunoblot analysis; assay type: functional, cell-based
MDA-MB-231 [28] = experiment: Antiproliferative activity in human MDA-MB-231 cells assessed as increase in SA-beta-gal positive cells at 2 uM for 5 days by SA-beta-gal staining analysis; assay type: functional, cell-based; conditions: time 5.0 day
Procedure, shortened: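 GSK343 2 µM or DMSO for 5 days, then chromogenic SA-β-gal staining and counting of positive cells. Triplicate; mean ± SD.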

MCF7 [29] = experiment: Antiproliferative activity against human MCF7 cells assessed as increase in global H3K9me3 expression level by immunoblot analysis; assay type: toxicity, cell-based; procedure, shortened: as §5

Q: What does the source list for `CCCc1cc(C)[nH]c(=O)c1CNC(=O)c1cc(-c2ccnc(N3CCN(C)CC3)c2)cc2c1cnn2C(C)C`?
A: Activity (MDA-MB-231 [1]): Active; Activity (MDA-MB-231 [2]): Active; Activity (MDA-MB-231 [3]): Active; Activity (MDA-MB-231 [4]): Active; Activity (MDA-MB-436 [5]): Active; Activity (MDA-MB-436 [6]): Active; Activity (MDA-MB-231 [7]): Active; Activity (MDA-MB-231 [8]): 12.3%; Activity (MDA-MB-231 [9]): Active; Activity (MDA-MB-436 [10]): Active; Activity (MCF7 [11]): Non-Toxic; Activity (MDA-MB-231 [12]): Active; Activity (MDA-MB-436 [13]): Active; Activity (MDA-MB-231 [14]): Active; Activity (MDA-MB-231 [15]): Active; Activity (MDA-MB-231 [16]): 16.1%; Activity (MDA-MB-231 [17]): Active; Activity (MDA-MB-436 [18]): Active; Activity (MDA-MB-231 [19]): Active; Activity (MDA-MB-436 [20]): inactive; Activity (MDA-MB-436 [21]): Active; Activity (MDA-MB-231 [22]): inactive; Activity (MDA-MB-436 [23]): Active; Activity (MDA-MB-231 [24]): 76.8%; Activity (MCF7 [25]): inactive; Activity (MDA-MB-436 [26]): 71.1%; Activity (MDA-MB-436 [27]): inactive; Activity (MDA-MB-231 [28]): Active; Activity (MCF7 [29]): Non-Toxic
